Source: PubChem BioAssay
Sampled rows, rich in hits. Any-hit rate of the full collection: about 1.4%.
Tn7 DDE FP – disrupts Tn7 cyclic peptide binding to fibrin D-Dimer-E complex; inhibition, % at 8.3 µM; AID 720508; FP displacement of FITC-Tn7 peptide from fibrin DD(E); 0% = median of compound wells per plate; 370,000 tested, 0.13% active; P02675;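 active means inhibition above the mean of compounds falling within the control limits plus 3 SD of them, cut at about 14% in these data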;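 further: 0% = plate median of compound wells and 100% = 10 µM Aha-Tn7 peptide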
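assay system = human clot-derived fibrin DD(E) complex | quantity = Fibrin-DD(E) at 2 µM final | timing = 10 min preincubation, 3 h with tracer, room temperature | signal = fluorescence polarization | measure = percent inhibition | benchmarks = high control wells with 10 µM unlabelled Aha-Tn7 peptide (full inhibition) | replicates = singlicate testing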
H9c2 protect – myocardial damage modulation in H9c2 cells | H9c2 cardiomyocytes, H2O2 injury protection, ATPLite, 2 h | protection from H2O2 cell death, % at 20 µM | 360,000 tested, 0.63% active | AID 588492;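 active means compounds giving at least 50% protection of heart cells from peroxide-induced death in the single-dose screen, raw or plate-pattern-corrected value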;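 further: 0% = DMSO wells with peroxide and 100% = DMSO wells without peroxide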
MT1-MMP act inh – blocks activation of human MT1-MMP. HT1080 RFP-PRO-GFP cells, GFP/RFP ratio fluorescence, overnight; percent of plate control window, DMSO zero. GFP/RFP ratio change, % at 20 µM. 360,000 tested, 0.061% active;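 active means GFP/RFP ratio change of at least 30% with cell ATP level not reduced by more than half and red fluorescence within 50% of control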
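system = RFP-PRO-GFP reporter HT1080 cells | dosing = 20 µM single dose, 1% DMSO | timing = overnight cell settling, then overnight compound exposure, 37 °C, 5% CO2 | read-out basis = GFP/RFP fluorescence ratio | controls = DMSO and RFP-L50D-GFP cell wells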
TAG inh – reduces triacylglycerol accumulation in H9c2 cells | Nile Red lipid (TAG) fluorescence; cells loaded with 200 µM oleic acid | inhibition, % at 12.5 µM | 230,000 tested, 0.66% active | AID 651582;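 active means pattern-corrected inhibition of lipid staining of at least 50% with the nuclear-stain viability signal not falling by more than 50%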;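 further: 0% = DMSO wells and 100% = triacsin C control wells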
Tn6 DDE FP – inhibitors of Tn6 peptide binding to human fibrin DD(E) | P02675 | Fibrin DD(E) TRITC-Tn6 fluorescence polarization displacement | inhibition, % at 8.3 µM | 370,000 tested, 0.21% active | AID 720509;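 active means inhibition above a per-campaign cutoff: mean of compounds within control limits plus 3 SD, cut at about 15% in these data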;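 further: 0% = median of all compound wells on the plate and 100% = blocking peptide control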
DAGLB inhibitor – diacylglycerol lipase beta (human) inhibition; HEK293T DAGLB membrane lysate, EnzChek fluorogenic substrate; Q8NCG7; inhibition, % at 5.17 µM; 340,000 tested, 0.059% active; in the data active means inhibition above about 34%;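 further: 0% = enzyme with vehicle and 100% = wells lacking enzyme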
Target sequence (Q8NCG7 whole entry, looked up): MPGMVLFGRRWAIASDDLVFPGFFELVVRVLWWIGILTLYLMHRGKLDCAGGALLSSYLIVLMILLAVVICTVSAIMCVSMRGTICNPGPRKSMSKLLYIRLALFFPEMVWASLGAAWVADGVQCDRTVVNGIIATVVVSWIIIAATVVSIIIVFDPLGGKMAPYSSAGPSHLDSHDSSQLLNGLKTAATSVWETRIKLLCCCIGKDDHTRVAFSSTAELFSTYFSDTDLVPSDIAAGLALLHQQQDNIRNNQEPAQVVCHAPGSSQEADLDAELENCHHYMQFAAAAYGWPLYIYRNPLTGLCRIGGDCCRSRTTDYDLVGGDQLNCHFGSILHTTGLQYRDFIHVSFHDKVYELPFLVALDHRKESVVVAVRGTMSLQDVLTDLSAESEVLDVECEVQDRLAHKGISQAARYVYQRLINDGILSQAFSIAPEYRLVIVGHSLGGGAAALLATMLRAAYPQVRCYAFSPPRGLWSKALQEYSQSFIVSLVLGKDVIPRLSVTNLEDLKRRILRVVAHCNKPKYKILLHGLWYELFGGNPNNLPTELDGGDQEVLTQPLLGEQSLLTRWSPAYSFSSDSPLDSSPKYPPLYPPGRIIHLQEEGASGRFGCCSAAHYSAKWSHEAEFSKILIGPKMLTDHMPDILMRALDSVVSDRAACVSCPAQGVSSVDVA
TAG conf – triacylglycerol accumulation inhibition, confirmation; shares compounds with TAG inh; H9c2 lipid accumulation, Nile Red fluorescence; cells loaded with 200 µM oleic acid; inhibition, % at 12.5 µM; 990 tested, 71% active;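 active means mean inhibition across replicates of 40% or more; inactive means mean inhibition below 40%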;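 further: plate controls were DMSO only wells for no effect and Triacsin C treated wells for full effect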
Starred values were filed as active, the others as inactive.

How did CC(C)(C)N1C(=O)[C@H]2[C@@H](c3ccc(Br)cc3)N3C(=O)N(c4ccc(Br)cc4)C(=O)[C@@]3(Cc3ccccc3)[C@H]2C1=O do in these assays?
H9c2 protect: 3.3; MT1-MMP act inh: -3.0; TAG inh: 59.6*; DAGLB inhibitor: -9.8; TAG conf: 53.7*

How did CCOc1cc(/C=N\NC(=O)c2ccc(NC(=O)C(C)(C)C)cc2)ccc1OC(=O)c1cccc(C)c1 do in these assays?
Tn7 DDE FP: -7.2; H9c2 protect: 65.9*; MT1-MMP act inh: 7.3; TAG inh: 64.4*; Tn6 DDE FP: -3.1; DAGLB inhibitor: -4.2; TAG conf: 37.0

What do the screens show for `O=C1c2ccc3c4c(ccc(c24)C(=O)N1c1cccc(O)c1)CC3`?
Tn7 DDE FP: -1.8; H9c2 protect: 3.7; MT1-MMP act inh: 5.7; TAG inh: 1.2; Tn6 DDE FP: 7.3; DAGLB inhibitor: -3.2

Results for O=C1NC(Cc2ccc(O)cc2)c2nc3ccc(F)cc3c(=O)n2-c2cc3ccccc3cc21 (centres undefined) ?
Tn7 DDE FP: 0.8; H9c2 protect: 95.2*; MT1-MMP act inh: -18.2; TAG inh: 77.9*; Tn6 DDE FP: -0.3; DAGLB inhibitor: -1.3; TAG conf: 67.2*

How did CCCCCCCCCC(=O)N/N=C(\C)c1cccnc1 do in these assays?
Tn7 DDE FP: -2.1; H9c2 protect: -20.8; MT1-MMP act inh: 6.0; TAG inh: -25.2; Tn6 DDE FP: 0.7; DAGLB inhibitor: -0.3

How did O=c1cc(N2CCN(c3cccc(Cl)c3)CC2)[nH]c(=O)n1C1CCCCC1 do in these assays?
Tn7 DDE FP: -0.2; H9c2 protect: -4.6; MT1-MMP act inh: -4.4; TAG inh: 68.9*; Tn6 DDE FP: 4.8; DAGLB inhibitor: -0.4; TAG conf: 58.3*

What do the screens show for `CCCSc1nc(SCC(=O)NCc2ccccc2)c2c3c(sc2n1)COC(C)(CC)C3` (centres undefined)?
Tn7 DDE FP: 1.0; H9c2 protect: -6.0; MT1-MMP act inh: -3.7; TAG inh: 63.1*; Tn6 DDE FP: 1.6; DAGLB inhibitor: 3.2; TAG conf: 47.8*

How did COc1cc(OC)cc(C(=O)N2CC(=O)Nc3ccccc32)c1 do in these assays?
Tn7 DDE FP: 3.4; H9c2 protect: 9.2; MT1-MMP act inh: 9.7; TAG inh: 57.8*; Tn6 DDE FP: -6.6; DAGLB inhibitor: -0.2; TAG conf: 63.3*

Results for Cc1cc2c(NC(=O)CCCC(=O)O)cccc2nn1 ?
Tn7 DDE FP: -8.3; H9c2 protect: -2.6; MT1-MMP act inh: 1.2; TAG inh: 10.6; Tn6 DDE FP: 2.6; DAGLB inhibitor: -1.6

Results for CC(C)CN(C#N)c1nc(N2CCOCC2)nc(N2CCOCC2)n1 ?
Tn7 DDE FP: 5.2; H9c2 protect: 4.1; MT1-MMP act inh: 0.2; TAG inh: 61.8*; Tn6 DDE FP: 6.8; DAGLB inhibitor: -2.9; TAG conf: 44.6*

How did O=C(c1ccccc1N1CCOCC1)N1CCCC(Nc2ccc(F)cc2)C1 (centres undefined) do in these assays?
Tn7 DDE FP: 0.3; H9c2 protect: 6.3; MT1-MMP act inh: 0.5; Tn6 DDE FP: 1.7; DAGLB inhibitor: 2.8

Results for N[C@H](C(=O)N1CCC[C@@H]1C(=O)N1CCC2CCN(S(=O)(=O)c3ccccc3)CC21)c1ccccc1 (some centres undefined) ?
Tn7 DDE FP: 6.2; Tn6 DDE FP: 1.6

What do the screens show for `O=[N+]([O-])c1ccc(-c2cn3nc(-c4ccccc4)c(-c4ccccc4)nc3n2)cc1`?
Tn7 DDE FP: 0.6; H9c2 protect: -0.4; MT1-MMP act inh: -5.6; TAG inh: 86.6*; Tn6 DDE FP: 0.8; TAG conf: 9.1

What do the screens show for `O=C(C[C@H]1C[C@H](C(=O)N2CCOCC2)[C@@]2(CCC3CCCC3)c3[nH]c4cc(-c5ccco5)ccc4c3CCN2C1=O)NCC12CC3CC(CC(C3)C1)C2`?
Tn7 DDE FP: 6.5; H9c2 protect: -10.6; MT1-MMP act inh: -13.7; TAG inh: 61.6*; Tn6 DDE FP: -5.7; DAGLB inhibitor: 2.3; TAG conf: 76.6*

How did CC(=O)N1[C@H](CO)[C@@H](c2ccccc2)[C@@H]1CN(C(=O)c1ccc(F)cc1)C(C)C do in these assays?
Tn7 DDE FP: 3.6; Tn6 DDE FP: -3.7

What do the screens show for `COc1ccc(C2C3=C(CC(C)(C)CC3=O)N(CCN3CCOCC3)C3=C2C(=O)CC(C)(C)C3)cc1`?
Tn7 DDE FP: 4.6; H9c2 protect: 27.9; MT1-MMP act inh: -2.0; TAG inh: 11.0; Tn6 DDE FP: -3.8; DAGLB inhibitor: -0.1

What do the screens show for `CCN(CC)CCNC(=O)C(Cl)=C1C(Cl)=C(Cl)C(Cl)=C1Cl`?
Tn7 DDE FP: 2.8; H9c2 protect: -1.5; MT1-MMP act inh: 12.2; TAG inh: 77.9*; Tn6 DDE FP: 2.6; DAGLB inhibitor: 1.8; TAG conf: 73.9*

Results for N#C/C(=C\c1cc([N+](=O)[O-])c(N2CCCCC2)cc1N1CCCCC1)c1nn(-c2ccccc2)c(N)c1C#N ?
Tn7 DDE FP: 0.9; H9c2 protect: -19.6; MT1-MMP act inh: 6.4; TAG inh: 50.9*; Tn6 DDE FP: 6.1; DAGLB inhibitor: 1.9; TAG conf: 53.4*

How did Nc1ncnc2c1ncn2C1C=C(CO)C(O)C1O (centres undefined) do in these assays?
H9c2 protect: 5.3; MT1-MMP act inh: -1.7; TAG inh: 74.8*; DAGLB inhibitor: 4.1; TAG conf: 75.6*

Results for COc1ccc(Cn2ccc3ccc(-c4ccc5ccn(C(=O)C6CCC6)c5c4)cc32)cc1 ?
Tn7 DDE FP: 3.5; Tn6 DDE FP: 0.2

How did CNCCCN1c2ccccc2CCc2ccccc21 do in these assays?
Tn7 DDE FP: -3.4; H9c2 protect: 11.4; MT1-MMP act inh: -10.4; TAG inh: 57.2*; Tn6 DDE FP: 2.9; DAGLB inhibitor: 2.6; TAG conf: 47.0*

How did CN(C)c1ccc(Cn2c(=O)n(Cc3ccc(C(=O)NCC4COC4)cc3)c(=O)c3ccccc32)cc1 do in these assays?
Tn7 DDE FP: -7.2; Tn6 DDE FP: -2.0

What do the screens show for `CCOC(=O)[C@H]1[C@H]2COc3ccc(Cl)cc3[C@@H]2N2C(=O)c3cc(OC)ccc3NC(=O)[C@@]12C`?
Tn7 DDE FP: -4.5; H9c2 protect: 43.6; MT1-MMP act inh: -5.7; TAG inh: 57.5*; Tn6 DDE FP: -8.2; DAGLB inhibitor: -2.9; TAG conf: 41.2*
